Measured values from different studies.
Lines come from different studies, so protocols differ.
Target: MAP/microtubule affinity-regulating kinase 4 (MARK4, Homo sapiens, UniProt Q96L34)
Residues used in one study (Q96L34 1-752): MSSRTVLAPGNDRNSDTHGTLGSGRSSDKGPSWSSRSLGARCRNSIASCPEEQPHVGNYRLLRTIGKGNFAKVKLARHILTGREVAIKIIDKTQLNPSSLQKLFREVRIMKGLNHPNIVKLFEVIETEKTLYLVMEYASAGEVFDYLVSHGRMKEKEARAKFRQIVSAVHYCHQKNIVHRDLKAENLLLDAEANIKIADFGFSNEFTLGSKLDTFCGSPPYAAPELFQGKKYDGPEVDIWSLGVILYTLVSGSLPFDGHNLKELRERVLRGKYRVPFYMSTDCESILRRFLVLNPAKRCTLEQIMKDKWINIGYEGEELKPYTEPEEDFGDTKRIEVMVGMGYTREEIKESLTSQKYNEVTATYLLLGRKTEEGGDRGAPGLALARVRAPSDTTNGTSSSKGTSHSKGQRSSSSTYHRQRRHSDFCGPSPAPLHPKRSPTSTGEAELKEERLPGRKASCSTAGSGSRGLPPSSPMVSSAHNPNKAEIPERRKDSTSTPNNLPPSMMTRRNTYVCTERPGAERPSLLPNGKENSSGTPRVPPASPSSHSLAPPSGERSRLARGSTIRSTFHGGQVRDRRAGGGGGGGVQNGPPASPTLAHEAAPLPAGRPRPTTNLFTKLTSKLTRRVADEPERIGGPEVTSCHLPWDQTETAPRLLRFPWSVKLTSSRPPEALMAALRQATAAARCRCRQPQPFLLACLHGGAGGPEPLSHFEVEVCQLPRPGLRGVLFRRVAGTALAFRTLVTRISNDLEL

| Structure (SMILES) | assay | conditions | endpoint | result |
| --- | --- | --- | --- | --- |
| Nc1ncnc2occ(-c3ccc(NC(=O)Nc4cc(C(F)(F)F)ccc4F)cc3)c12 | cell-free assay, inhibitor | 20 µM | remaining signal | 51% |
| CC/C(=N\NC(=O)NCc1cccc(O)c1)c1ccc(O)c(C)c1O | enzyme activity, inhibitor | 0.1 µM | inhibition | -2.4% |
| CO[C@@H](C)c1c(Nc2ccc([C@H](N(C)C(=O)C3CCS(=O)(=O)CC3)C(F)(F)F)cc2)cnc2cc(Cl)nn12 | cell-free assay, competition with immobilised ligand | 1 µM | remaining binding | 76% |
| Cc1nn(CC(F)(F)F)cc1Nc1ncc(C2CC2)c(NCCCNC(=O)C2CCC2)n1 | enzyme activity, inhibitor, radiometric | 1 µM | remaining activity | 100% |
| COc1cc2ncnc(Nc3ccc(Oc4ccccc4)c(C)c3C)c2cc1OC | enzyme activity, inhibitor | 1 µM | inhibition | -1% |
| Cc1nn(CC(F)(F)F)cc1Nc1ncc(Br)c(NCCCNC(=O)C2CCC2)n1 | enzyme activity, inhibitor, radiometric | 1 µM | remaining activity | 27% |
| O=C1NC(=O)c2cc(Nc3ccc(F)cc3)c(Nc3ccc(F)cc3)cc21 | cell-free assay | 0.5 µM | remaining signal | 98.2% |
| NS(=O)(=O)c1ccc(CNc2nc(Nc3cccc(NC(=O)N4CCCC4)c3)ncc2Br)cc1 | enzyme activity, inhibitor, radiometric | 1 µM | remaining activity | 42% |
| C[C@H]1CCN(c2nccc(-c3cnn4ncccc34)n2)C1 | binding | 1 µM | remaining binding | 100% |
| C[C@@H](c1cccc(C#N)c1)n1cc(Cl)cc(C(N)=O)c1=N | cell-free assay, competition with immobilised ligand | 1 µM | remaining binding | 100% |
| NS(=O)(=O)c1ccc(CNc2ccnc(Nc3cccc(CN4CCOCC4)c3)n2)cc1 | enzyme activity, inhibitor, radiometric | 1 µM | remaining activity | 98% |
| NS(=O)(=O)c1cc(NC(=O)Cc2ccccc2)ccc1Oc1cccc(Cl)c1 | cell-free assay, competition with immobilised ligand | 1 µM | remaining binding | 100% |
| c1cc(CN2CCOCC2)cc(Nc2ncc(C3CC3)c(NCCc3c[nH]cn3)n2)c1 | enzyme activity, inhibitor, radiometric | 1 µM | remaining activity | 4% |
| O=C(O)[C@H]1[C@H](Cn2nnc3ccccc3c2=O)CC[C@@H]1C(=O)c1ccc(OCCC2CCOCC2)cc1 | cell-free assay, competition with immobilised ligand | 1 µM | remaining binding | 96% |
| COc1cc2ncnc(Nc3ccc(F)c(Cl)c3)c2cc1OCCCN1CCOCC1 | cell-free assay | 0.5 µM | remaining signal | 94.2% |
| CCS(=O)(=O)c1cc2cc(C[C@@](O)(CC(C)(C)c3ccc(F)cc3C(N)=O)C(F)(F)F)[nH]c2cn1 | cell-free assay, competition with immobilised ligand | 1 µM | remaining binding | 100% |
| CCOc1cc(-c2nncn2C)ccc1Nc1ncc2cc(C)nc(NCC(C)(C)C)c2n1 | enzyme activity, inhibitor, FRET | 1 µM | inhibition | < 15% |
| COc1cc(Nc2cnc(C#N)c(O[C@H](C)CN(C)C)n2)ncc1-c1cnn(C)c1 | enzyme activity, inhibitor, radiometric | 10 µM | remaining activity | 83% |
| COc1cc(/C=C/C(=O)CC(=O)/C=C/c2ccc(O)c(OC)c2)ccc1O | enzyme activity, inhibitor | 1 µM | activity vs control | 74% |
| COc1cc(Nc2c(C#N)cnc3cc(OCCCN4CCN(C)CC4)c(OC)cc23)c(Cl)cc1Cl | cell-free assay | 0.5 µM | remaining signal | 60.6% |
| NS(=O)(=O)c1ccc(CNc2nc(Nc3cccc(CN4CCOCC4)c3)ncc2C2CC2)cc1 | enzyme activity, inhibitor, radiometric | 1 µM | remaining activity | 98% |
| CCCOc1ccc([C@@H]2[C@@H](C(=O)O)[C@H](c3ccc4c(c3)OCO4)CN2CC(=O)Nc2c(CC)cccc2CC)cc1 | cell-free assay, competition with immobilised ligand | 1 µM | remaining binding | 100% |
| O=C(NCCCNc1nc(Nc2cccc(CN3CCOCC3)c2)ncc1C1CC1)C1CCC1 | enzyme activity, inhibitor, radiometric | 1 µM | remaining activity | 5% |
| CCOCCn1cc(C(=O)Nc2ccc(-n3nc(-c4cccnc4)cc3C(F)(F)F)cn2)ccc1=O | cell-free assay, competition with immobilised ligand | 1 µM | remaining binding | 100% |
| FC(F)(F)Oc1cccc(-c2cnc3ccc(-c4ccncc4)nn23)c1 | enzyme activity, inhibitor, radiometric | 1 µM | activity vs control | 91% |
